# Most compounds without a hit are left out; they make up all but 1.6% or so of the library.
# MDM2 E3 inh = inhibitors of human Mdm2 E3 ubiquitin ligase; cell-based MDM2 ubiquitination luciferase reporter, 2 h; 0 = plate control, 100 = twice control, blank-subtracted; signal enhancement, % at 5 µM; AID 1230; hit rate 0.11% among 210,000; Q00987;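 active = signal enhancement of 30% or more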;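 also: luminescence tracks abundance of the self-degrading MDM2-luciferase fusion protein; higher signal means inhibition of MDM2 E3 ligase activity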
#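 Material: stable MDM2–luciferase fusion reporter cells / Quantity: 2000 cells/well / Dosing: single 5 µM compound dose, 0.2% final DMSO / Buffer or medium: DMEM / Schedule: 4 h cell settling then 2 h compound exposure, 37 °C / Detection: luminescence with SteadyLite reagent, 15 min at room temperature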
# Wee1 stabilizer = blocks degradation of human Wee1 kinase | P30291 | HeLa Luc-Wee1K328M stability, luciferase luminescence; 100% = proteasome inhibitor MG132 effect | reporter increase, % at 5 µM | hit rate 1.2% among 220,000 | AID 1321;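 active = activation above the mean of all tested compounds plus 3 SD, set per screening run, cut at about 8.8% in these data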;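 also: cells exposed to compound for 20 h before luminescence read; 0% = DMSO alone and 100% = MG132 at 30 µM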
# Target sequence (P30291 whole entry K328M): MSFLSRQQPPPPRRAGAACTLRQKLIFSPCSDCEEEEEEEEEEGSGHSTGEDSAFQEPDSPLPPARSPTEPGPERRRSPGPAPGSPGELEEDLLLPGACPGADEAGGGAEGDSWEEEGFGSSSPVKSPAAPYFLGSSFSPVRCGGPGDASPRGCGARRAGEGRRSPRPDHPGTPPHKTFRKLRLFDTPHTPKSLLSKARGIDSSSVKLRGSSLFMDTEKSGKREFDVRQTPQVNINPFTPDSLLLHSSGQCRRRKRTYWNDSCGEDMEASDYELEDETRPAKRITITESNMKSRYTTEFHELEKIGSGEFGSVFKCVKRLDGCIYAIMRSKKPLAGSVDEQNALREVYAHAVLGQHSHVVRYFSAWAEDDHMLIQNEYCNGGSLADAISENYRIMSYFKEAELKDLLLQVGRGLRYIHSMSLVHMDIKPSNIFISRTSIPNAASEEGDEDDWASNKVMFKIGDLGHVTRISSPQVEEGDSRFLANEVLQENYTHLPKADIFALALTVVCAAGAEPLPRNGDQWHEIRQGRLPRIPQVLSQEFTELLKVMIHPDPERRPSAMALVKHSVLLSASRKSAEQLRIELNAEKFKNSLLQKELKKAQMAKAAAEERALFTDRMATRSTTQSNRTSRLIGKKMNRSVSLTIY
# Pf gamet viab = P. falciparum stage V gametocyte viability inhibition; P. falciparum stage V gametocytes, ATP luminescence, 24 h; inhibition, % at 10.9 µM; hit rate 0.065% among 150,000; AID 743093;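 active = inhibition above the mean plus 3 SD of compounds within the control limits, set per campaign, cut at about 38% in these data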;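 also: 0% = DMSO wells and 100% = medium only without gametocytes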
# TNF death inh = TNF-alpha cell death inhibition in Jurkat FADD-/- cells. Jurkat FADD-/- TNF necroptosis rescue, ATP luminescence, 24 h; 0 = TNF only, 100 = no-TNF cells. activation (protection from cell death), % at 10 µM. hit rate 0.068% among 220,000;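 active = activation, meaning protection from cell death, of at least 50% relative to plate controls; inactive = activation below 50%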;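 also: necroptosis triggered by 40 ng/mL TNF-alpha added together with compound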
# L929 necroptosis = blocks zVAD induced death of L929 cells. L929 zVAD necroptosis rescue, ATP luminescence, 24 h; with zVAD 60 µM. viability rescue, % at 10 µM. hit rate 0.38% among 220,000. AID 1377;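 active = activation, scaled between plate controls, above about 75%, limit read from the data; inactive = activation under that limit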;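 also: 0% = zVAD with DMSO and 100% = DMSO alone without zVAD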
# * hit, by the source's call; . = not tested or not shown.
SMILES,MDM2 E3 inh,Wee1 stabilizer,Pf gamet viab,TNF death inh,L929 necroptosis
CCOC(=O)c1[nH]c2ccccc2c1NC(=S)Nc1cccc(C)c1,.,9.3*,.,-3,9
O=S(=O)(Cc1ccccc1Cl)NCCOc1ccccc1,0,9.0*,-28,1,1
COc1ccc(NCc2nnc(SCCN3CCCCC3)n2-c2ccc(C)cc2)cc1,-10,-1,-10,3,-1
O=C1c2ccccc2C(=O)N1CNc1ccccc1,3,14*,.,-1,0
Cc1cc(N2CCN(C(=O)c3ccco3)CC2)n2nc(-c3cccc(Cl)c3)cc2n1,-16,9.2*,-32,1,1
CCN(C(=O)CSc1nc2ccccc2c(=O)n1-c1cccc(C)c1)C1CCS(=O)(=O)C1 (centres undefined),63*,-3,11,1,-1
COc1ccc(C(=O)c2nccc3ccccc23)cc1,-5,10*,-8,0,0
c1ccc(-c2ccc(SCc3cccnc3)nn2)nc1,15,2,13,0,56
O=C(Nc1cccc(C(F)(F)F)c1)c1cnc2n(c1=O)CCS2,-9,0,.,-1,0
O=C(CSCc1ccc([N+](=O)[O-])cc1)NC1CC2CCC1C2 (centres undefined),-12,-3,-27,63*,5
Cc1ccc(NC(=O)Nc2cccs2)c(Cl)c1,-11,2,-8,-3,0
CCN(CC)S(=O)(=O)c1ccc(NC(=O)Cn2c(=O)sc3ccccc32)cc1,12,9.2*,-5,2,0
O=C(NCc1ccco1)c1ccc2c(c1)C(=O)N(C1CCCCC1)C2=O,0,1,.,1,1
COc1ccc(N2C(=O)C(CC(=O)Nc3ccccc3)N(Cc3ccccn3)C2=S)cc1 (centres undefined),-2,9.1*,-9,0,0
CC(=O)c1sc2nc(C)c3c(c2c1N)CCCC3,-20,0,2,-4,17
Cc1noc(C)c1COc1ccc(CC(=O)NCc2ccccc2)cc1,-58,9.3*,12,-10,-1
COc1cc(CC(=O)Nc2ccccc2N2CCCCC2)cc(OC)c1OC,-18,9.4*,-22,3,1
CCOc1ccc(N2C(=O)Nc3ccccc3C2(O)C(=O)NCc2ccc(C)cc2)cc1 (centres undefined),7,12*,.,-1,4
O=C(CSCc1c(F)cccc1Cl)NCCc1ccccc1,.,.,0,.,.
COc1cc(/C(C)=N/NC(=O)CN2CCN(S(=O)(=O)c3ccc(C)cc3)CC2)ccc1O,-7,0,39*,3,-1
O=[n+]1cc(-c2ccccc2)n([O-])c2c1CCC2,0,9.7*,-22,1,1
Cc1ncc(N=Nc2ccccc2)c(-c2ccccc2)n1,-7,2,7,-4,0
COCCn1nnnc1C(c1ccc(OC)c(OC)c1)N1CCc2ccccc21 (centres undefined),-9,8,-44,0,0
CC(C)CC(=O)N1CCN(S(=O)(=O)c2ccc(Cl)cc2)CC1,-1,-4,-4,0,1
NC(=O)c1ccsc1NC(=O)C1CC1,-9,.,.,4,26
SMILES,MDM2 E3 inh,Wee1 stabilizer,Pf gamet viab,TNF death inh,L929 necroptosis
COC(=O)c1ccccc1NC(=O)NC1CCCC1,2,9.5*,-24,0,0
CC1CC(=S)Nc2ccccc2N1C(=O)Nc1ccccc1 (centres undefined),-3,-3,-8,1,0
CCn1ncc(C2=NOC(C(=O)NCC(C)C)C2)c1C (centres undefined),-20,8,.,-1,0
COc1ccc(C(=O)Nc2ccc(S(=O)(=O)N3CCCCC3)cc2)cc1OC,-7,1,.,2,0
CC(=O)C1=C(O)C(=O)N(c2nccs2)C1c1ccc(Br)cc1 (centres undefined),-41,9.1*,-15,0,1
O=C1NC(Nc2ccccn2)(C(F)(F)F)C(=O)N1c1ccc(F)cc1 (centres undefined),0,5,-5,-1,-1
CCCc1cc(=O)[nH]c(SCC(=O)N2CCN(S(=O)(=O)c3ccccc3)CC2)n1,-2,2,-15,2,1
CCCN1CNC(=S)N(Cc2ccccc2)C1,10,0,-13,0,1
Cc1cc(=O)oc2cc(O)c(N=Nc3ccccc3)cc12,1,9.4*,14,0,6
CN(C)CCNC(=O)c1cc2c(=O)n(C)c3ccccc3c2n1C,-15,-2,.,3,59
CSc1ccc(Cc2ccc(Cl)cc2Cl)nn1,-4,-1,-4,62*,8
O=C(Nc1ccc2c(c1)OCCO2)c1ccc(Br)o1,-40,9.4*,.,-3,0
COC(=O)CSC1=C(C#N)C(c2ccccc2)CC(=O)N1 (centres undefined),-1,-2,-25,-2,0
Cc1ccc(C(=O)N2NC(c3ccccc3F)C3C(=O)N(c4cccc(C)c4)C(=O)C32)cc1 (centres undefined),.,1,.,2,3
O=C(N/N=C\c1ccc(Cl)s1)c1cccs1,31*,2,-10,0,1
Cc1ccc(C)c2[nH]c(=O)c(CN(Cc3nnnn3C3CCCCC3)CC3CCCO3)cc12 (centres undefined),-17,9.8*,.,-2,2
Cc1ccc(Nc2nc3c(s2)CCC3)c(C)c1,-3,-3,.,1,0
CC(=O)c1ccc(N=Nc2ccc(N(C)C)cc2)cc1,-70,5,36,-2,1
Cc1csc(NC(=O)Nc2ccc(Cl)cc2)n1,1,8.9*,.,2,23
O=C(COC(=O)COc1ccccc1[N+](=O)[O-])NC1CCCC1,-9,10*,.,2,0
COc1ccc(NC(=O)c2ccc(OC(=S)N(C)c3ccc(OC)cc3)cc2)cc1,-20,0,.,68*,0
O=C(Nc1ccccn1)c1ccc([N+](=O)[O-])cc1Cl,1,0,-11,3,0
CCCCC1=CC2=C(c3ccco3)C(=O)C(C)(OC(=O)c3ccc(OC)cc3)C(=O)C2=CN1Cc1ccc2c(c1)OCO2 (centres undefined),19,.,.,-3,0
COc1ccc(N/N=C(\C#N)C(N)=O)cc1,-4,3,-5,2,1
Cc1occc1C(=O)N/N=C/C=C/c1ccccc1,2,4,-5,0,2
CC(C)Cn1c(-c2csc(C(C)C)c2)n[nH]c1=S,1,-1,-6,0,0

# Assay outcomes (PubChem BioAssay)
